Results published in ChEMBL document CHEMBL1143728, “Anti-inflammatory benzenoids from Antrodia camphorata” (J Nat Prod, 2007).

System: Neutrophil
Experiment: Inhibition of fMLP-induced superoxide production in human neutrophils
Assay type: functional, cell-based
Method in brief: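 Neutrophils from venous blood of healthy volunteers (20-35 years), isolated by double-gradient Ficoll-Hypaque centrifugation with hypotonic lysis of red cells. Cells at 1 × 10⁶ cells/mL preincubated with test agent (100 µmol/L) 5 min at 37 °C, then stimulated with fMLP (1 µmol/L) in presence of ferricytochrome c (0.5 mg/mL). Extracellular superoxide read continuously by ferricytochrome c reduction at 550 nm. Inhibition % = [(control−resting)−(compound−resting)]/(control−resting) × 100. Three independent experiments, SEM; ibuprofen positive control.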

Q: How did the IC50 turn out when `COc1cc(C)c(OC)c2c1OCO2` was run?
A: 26.1 µM

Q: With `COc1c(C)c(-c2c(C)c(OC)c3c(c2OC)OCO3)c(OC)c2c1OCO2` as the compound, how does the IC50 read?
A: > 100 µM

Q: How did the IC50 turn out when `C[C@H]1[C@H](O)CC[C@@H]2[C@]1(C)CC[C@H]1[C@@]2(C)CC[C@@]2(C)[C@@H]3CC(C)(C)CC[C@]3(C)CC[C@]12C` was run?
A: > 100 µM

Q: For `COc1cc(C(=O)Cl)c(OC)c(OC)c1OC`, which IC50 is on record?
A: > 100 µM

Q: With `C=C(CC[C@@H](C)[C@H]1CC[C@H]2C3=C(C(=O)C[C@]12C)[C@@]1(C)CCC(=O)[C@@H](C)[C@@H]1CC3=O)[C@H](C)C(=O)O` [ANTCIN B] as the compound, how does the IC50 read?
A: 9.82 µM

Q: For `C=C(CC[C@@H](C)[C@H]1CC[C@H]2C3=C(C(=O)C[C@]12C)[C@@]1(C)CCC(=O)[C@@H](C)[C@@H]1CC3)[C@H](C)C(=O)O` [ANTICIN A], which IC50 is on record?
A: 8.55 µM

Q: Which IC50 does the source give for `C=C(C)C#Cc1c(OC)cc(OC)c(OC)c1C` [ANTROCAMPHIN A] here?
A: 9.33 µM

Q: `COc1cc(OC)c(OC)c(C)c1C#CC(C)=O` [ANTROCAMPHIN B] was tested. Which IC50 did it give?
A: > 100 µM

Q: With `COc1cc(OC)c(OC)c(C)c1C#C[C@@]1(C)OC(=O)O[C@@]1(C)C#Cc1c(OC)cc(OC)c(OC)c1C` [ANTRODIOXOLANONE] as the compound, how does the IC50 read?
A: > 100 µM

Q: Which IC50 does the source give for `C=C(CC[C@@H](C(=O)O)[C@H]1CC[C@@]2(C)C3=CC[C@H]4C(C)(C)[C@@H](O)CC[C@]4(C)C3=CC[C@]12C)C(C)C` [DEHYDROEBURICOIC ACID] here?
A: 77.5 µM

Q: For `CC(C)Cc1ccc(C(C)C(=O)O)cc1` (configuration not stated) [IBUPROFEN], which IC50 is on record?
A: 27.5 µM

Q: How did the IC50 turn out when `c1cc2c(cc1[C@H]1OC[C@H]3[C@@H]1CO[C@@H]3c1ccc3c(c1)OCO3)OCO2` [SESAMIN] was run?
A: 90.2 µM
